Laboratory results: ChEMBL document CHEMBL4316656, “Antitrypanosomal Activity of Acetogenins Isolated from the Seeds of Porcelia macrocarpa Is Associated with Alterations in Both Plasma Membrane Electric Potential and Mitochondrial Membrane Potential” (J Nat Prod, 2019)
Activity calls are given as the source filed them. The calls are words filed in the database; no cut-off is given here.

Columns and labels:
Trypanosoma cruzi [1] = assay: Induction of mitochondrial membrane potential depolarization in Trypanosoma cruzi trypomastigotes at antitrypanosomal IC50 measured after 2 hrs by DAPI/Mito tracker red dye based fluorescence microscopic analysis; type: functional, organism-based
Method in brief: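 Treated trypomastigotes costained with 10 μM DAPI and 1 μM MitoTracker Red CM-H2XROS, 30 min at 37 °C in the dark, then fluorescence microscopy; CCCP positive control, untreated parasites as reference.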

Trypanosoma cruzi [2] = assay: Antitrypanosomal activity against Trypanosoma cruzi trypomastigotes measured after 24 hrs by resazurin dye based assay; type: functional, organism-based
Method in brief: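 Cell-derived trypomastigotes, 1 × 10^6/well, exposed 24 h at 37 °C; viability by resazurin read at 570 nm; benznidazole as standard; IC50 calculated.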

Trypanosoma cruzi [3] = assay: Induction of plasma membrane electric potential depolarization in Trypanosoma cruzi trypomastigotes at antitrypanosomal IC50 measured after 60 mins by DiSBAC2(3) dye based flow cytometry; type: functional, organism-based
Method in brief: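 Trypomastigotes (2 × 10^6/well) exposed at IC50 for 60 min at 37 °C, then 0.2 μM DiSBAC2(3) added and read by flow cytometry; gramicidin D 0.5 μg/mL defined 100%, untreated 0%; at least two independent assays in duplicate.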

Trypanosoma cruzi [4] = assay: Induction of mitochondrial membrane potential depolarization in Trypanosoma cruzi trypomastigotes at antitrypanosomal IC50 measured after 2 hrs by JC1 dye based flow cytometry; type: functional, organism-based
Trypanosoma cruzi [5] = assay: Antitrypanosomal activity against Trypanosoma cruzi amastigotes infected in peritoneal macrophages (unknown origin) measured after 48 hrs by resazurin dye based assay; type: functional, organism-based
Trypanosoma cruzi [6] = assay: Disruption of plasma membrane integrity in Trypanosoma cruzi trypomastigotes at antitrypanosomal IC50 measured after 120 mins by Sytox green dye based fluorescence assay; type: functional, organism-based
Method in brief: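 Trypomastigotes (2 × 10^6/well) with 1 μM SYTOX Green, compound at IC50, fluorescence followed 120 min at ex 485/em 520 nm; 0.5% Triton X-100 gives maximal permeabilization; compound background and DMSO controls; duplicates, at least two independent assays.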

[7] = Selectivity index, ratio of CC50 for mouse L929 cells to IC50 for Trypanosoma cruzi trypomastigotes; type: toxicity; details: read-out: Ratio CC50/IC50
Method in brief: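 Ratio of the mammalian CC50 (L929, MTT, 48 h) to the IC50 against trypomastigotes (resazurin, 24 h).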

Trypanosoma cruzi [8] = assay: Antitrypanosomal activity against Trypanosoma cruzi amastigotes infected in peritoneal macrophages (unknown origin) assessed as elimination of parasite at 100 uM by optical microscopic analysis; type: functional, organism-based
Method in brief: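 Peritoneal macrophages infected with T. cruzi trypomastigotes (ratio 10:1) and treated at 100 μM. Infected untreated macrophages served as control. Parasite clearance was judged by optical microscopy at 1000× magnification.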

Trypanosoma cruzi [9] = assay: Induction of reactive oxygen species generation in Trypanosoma cruzi trypomastigotes at antitrypanosomal IC50 measured after 60 to 120 mins by H2DCFDA dye based fluorescence assay; type: organism-based; details: in vitro
Method in brief: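 Trypomastigotes incubated with compound at IC50 for 60 and 120 min, then 20 μM H2DCFDA 15 min at 37 °C; fluorescence ex 485/em 520 nm; 10 mM sodium azide positive control, untreated negative; compound background and DMSO controls.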

[10] = Selectivity index, ratio of CC50 for mouse L929 cells to IC50 for Trypanosoma cruzi amastigotes infected in peritoneal macrophages (unknown origin); type: toxicity; details: read-out: Ratio CC50/IC50
Method in brief: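 Ratio of the L929 CC50 (MTT, 48 h) to the intracellular amastigote IC50 (infected peritoneal macrophages, 48 h).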

[11] = Cytotoxicity against mouse L929 cells measured after 48 hrs by MTT assay; type: cell-based
Method in brief: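 NCTC clone L929 cells, 6 × 10^4/well, incubated with compound 48 h at 37 °C; viability by MTT at 570 nm; CC50 taken as 50% cytotoxic concentration; highest concentration 200 μM.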

[12] = Trypanosoma cruzi, 24 h, read-out: IC50
[13] = Trypanosoma cruzi, 48 h, read-out: IC50

C=CCCCCCCC#CCCCCCCCCCCC1=C(O)[C@@H](C)OC1=O
Activity (Trypanosoma cruzi [1]): Active
IC50 (Trypanosoma cruzi [2]; [12]): 3.6 µM
Activity (Trypanosoma cruzi [3]): Active
Activity (Trypanosoma cruzi [4]): Active
IC50 (Trypanosoma cruzi [5]; [13]): 27.7 µM
Activity (Trypanosoma cruzi [6]): inactive
selectivity ratio [7]: > 55.6
Activity (Trypanosoma cruzi [8]): Active
Activity (Trypanosoma cruzi [9]): Non-Toxic
selectivity ratio [10]: > 7.2
CC50 at 48 h [11]: > 200 µM

CCCCCCCCCCCCCCCCCCCC[C@@H]1C(=O)O[C@H](C)[C@@H]1O
IC50 (Trypanosoma cruzi [2]): Not Active
IC50 (Trypanosoma cruzi [5]): Not Active

CCCCCCCCC#CCCCCCCCC(=O)O
IC50 (Trypanosoma cruzi [2]; [12]): 27.6 µM
IC50 (Trypanosoma cruzi [5]): Not Active
selectivity ratio [7]: > 7.2
CC50 at 48 h [11]: > 200 µM

C=CCCCCCCC#CCCCCCCCCCCC1=C(O)C(=C)OC1=O
Activity (Trypanosoma cruzi [1]): Active
IC50 (Trypanosoma cruzi [2]; [12]): 0.4 µM
Activity (Trypanosoma cruzi [3]): Active
Activity (Trypanosoma cruzi [4]): Active
IC50 (Trypanosoma cruzi [5]; [13]): 23 µM
Activity (Trypanosoma cruzi [6]): inactive
selectivity ratio [7]: 200
Activity (Trypanosoma cruzi [8]): Active
Activity (Trypanosoma cruzi [9]): Non-Toxic
selectivity ratio [10]: 3.5
CC50 at 48 h [11]: 80 µM

CCCCCCCCCCCCCCCCCC(=O)O [STEARIC ACID]
IC50 (Trypanosoma cruzi [2]): Not Active
IC50 (Trypanosoma cruzi [5]): Not Active

C=CCCCCCCC#CCCCCCCCCCC[C@@H]1C(=O)O[C@H](C)[C@@H]1O
IC50 (Trypanosoma cruzi [2]; [12]): 7.8 µM
IC50 (Trypanosoma cruzi [5]; [13]): 58.3 µM
selectivity ratio [7]: > 25.6
selectivity ratio [10]: > 3.4
CC50 at 48 h [11]: > 200 µM

O=C(Cn1ccnc1[N+](=O)[O-])NCc1ccccc1 [BENZNIDAZOLE]
IC50 (Trypanosoma cruzi [2]; [12]): 5.5 µM
IC50 (Trypanosoma cruzi [5]; [13]): 18.7 µM
